Assay [1] concerns Human immunodeficiency virus 1. Kind of assay: Anti-viral activity against HIV-1 LAI infected in human MT2 cells assessed as reduction in p24 Gag protein production. Format: functional, cell-based. The conditions noted are these: Human immunodeficiency virus 1, M:B_Lai.
Assay [2] is described as follows: Inhibition of HIV-1 protease using fluorogenic substrate by fluorescence assay. More on the design: species or system Human immunodeficiency virus 1.
Assay [3] concerns Human immunodeficiency virus 1. Kind of assay: Antiviral activity against HIV-1 harboring protease I50V mutant. In kind it is functional.
Assay [4] relates to Human immunodeficiency virus 1. Kind of assay: Antiviral activity against darunavir-resistant HIV1 harboring protease L10I/[…]K20R/L24I/V32I/M36I/M46L/L63P/V82A/L89M mutant infected in human MT4 cells assessed as reduction in p24 Gag protein production. The note with it: Human immunodeficiency virus 1, MT4. Format: functional, cell-based. A digest of the protocol: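 MT-4 cells (1×10^4) infected with 50 TCID₅₀ of wild-type HIV-1 NL4-3 or the DRV-resistant variant HIV-1 DRV^R P20 (protease L10I/I15V/K20R/L24I/V32I/M36I/M46L/L63P/V82A/L89M). Cells then cultured with various concentrations of each protease inhibitor. IC50 determined from p24 assay. Each assay run in triplicate. Values are means of three independent experiments, with fold-change relative to wild type.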

The subject of assay [5] is Human immunodeficiency virus 1. The assay is described as follows: Antiviral activity against wild type HIV-1 NL4-3 infected in human MT4 cells assessed as reduction in p24 Gag protein production. Format: functional, cell-based. The conditions noted are these: Human immunodeficiency virus 1, NL4-3, MT4.
Assay [6] can be described thus: Ratio of IC50 for darunavir-resistant HIV1 harboring protease L10I/I15V/K20R/L24I/V32I/M36I/M46L/L63P/V82A/L89M mutant infected in human MT4 cells to IC50 for wild type HIV1 NL4-3 infected in human MT4 cells. In kind it is functional.
A short description of assay [7]: Inhibition of wild-type HIV-1 protease. More on the design: species or system Human immunodeficiency virus 1.

These results are taken from ChEMBL document CHEMBL4043264, “Design, synthesis, X-ray studies, and biological evaluation of novel macrocyclic HIV-1 protease inhibitors involving the P1'-P2' ligands” (Bioorg Med Chem Lett, 2017).

As a reminder, the IC50 is the point on the concentration scale where inhibition reaches its midpoint. Usually Ki stands for a dissociation constant, usually derived from enzyme kinetics or from competition with a known ligand. Lower therefore signals a stronger hold on the target. For `COc1ccc2c(c1)COC/C=C/CCCCN(C[C@@H](O)[C@H](Cc1ccccc1)NC(=O)O[C@H]1CO[C@H]3OCC[C@H]31)S2(=O)=O`, the IC50 in assay [1] worked out at 46 nM. This molecule had a Ki in assay [2] of 0.015 nM.

For `COc1ccc2c(c1)OCCCCCCOCCN(C[C@@H](O)[C@H](Cc1ccccc1)NC(=O)O[C@H]1CO[C@H]3OCC[C@H]31)S2(=O)=O`, the IC50 in assay [1] is more than 1000 nM. The molecule also registered a Ki in assay [2] of 9.85 nM.

As for `COc1ccc2c(c1)COC/C=C/CCCCCN(C[C@@H](O)[C@H](Cc1ccccc1)NC(=O)O[C@H]1CO[C@H]3OCC[C@H]31)S2(=O)=O`, affinity in assay [2] was put at a Ki of 0.55 nM.

With `CC(C)CN(C[C@@H](O)[C@H](Cc1ccccc1)NC(=O)O[C@H]1CO[C@H]2OCC[C@H]21)S(=O)(=O)c1ccc(N)cc1`, the IC50 in assay [3] is 1.6 nM.

In the case of `COc1ccc2c(c1)COCCCCCCCCN(C[C@@H](O)[C@H](Cc1ccccc1)NC(=O)O[C@H]1CO[C@H]3OCC[C@H]31)S2(=O)=O`, the IC50 in assay [1] was determined as 31 nM. The affinity in assay [2], expressed as Ki, was 0.062 nM.

The molecule `COc1ccc2c(c1)COC/C=C\CCCCCN(C[C@@H](O)[C@H](Cc1ccccc1)NC(=O)O[C@H]1CO[C@H]3OCC[C@H]31)S2(=O)=O` had a Ki in assay [2] of 0.64 nM.

On to `COc1ccc2c(c1)OCCCCCN1C(=O)CC[C@@H]1CN(C[C@@H](O)[C@H](Cc1ccccc1)NC(=O)O[C@H]1CO[C@H]3OCC[C@H]31)S2(=O)=O`, for which the IC50 in assay [1] worked out at 122 nM. Further, the affinity in assay [2] corresponds to a Ki of 0.46 nM.

The molecule `COc1ccc2c(c1)OCCCCCOCCN(C[C@@H](O)[C@H](Cc1ccccc1)NC(=O)O[C@H]1CO[C@H]3OCC[C@H]31)S2(=O)=O` gave a Ki in assay [2] of 4.21 nM.

Molecule `COc1ccc2c(c1)OCCCCCCN(S(C)(=O)=O)CCN(C[C@@H](O)[C@H](Cc1ccccc1)NC(=O)O[C@H]1CO[C@H]3OCC[C@H]31)S2(=O)=O` showed a Ki in assay [2] of 13.3 nM. This Ki is about 3.2-fold higher than that of the molecule before.

With `COc1ccc2c(c1)OCCCCCN1C(=O)CC[C@H]1CN(C[C@@H](O)[C@H](Cc1ccccc1)NC(=O)O[C@H]1CO[C@H]3OCC[C@H]31)S2(=O)=O`, in assay [1], the IC50 was more than 1000 nM. In assay [2], this molecule had a Ki of 27 nM.

In the case of `COc1ccc2c(c1)OCC/C=C/CN1C(=O)CC[C@@H]1CN(C[C@@H](O)[C@H](Cc1ccccc1)NC(=O)O[C@H]1CO[C@H]3OCC[C@H]31)S2(=O)=O`, in assay [1], the 50% inhibitory concentration (IC50) is 176 nM. In assay [2], the Ki was found to be 0.47 nM.

Turning to `Nc1ccc2c(c1)COCCCCCCCN(C[C@@H](O)[C@H](Cc1ccccc1)NC(=O)O[C@H]1CO[C@H]3OCC[C@H]31)S2(=O)=O`, the IC50 was determined as 20 nM in assay [4], 1.5 nM in assay [5] and 2 nM in assay [1]. In assay [6], the “Ratio IC50” value is 13. The molecule further came in with a Ki in assay [2] of 0.014 nM.

As for `COc1ccc2c(c1)OCCCCCN(S(C)(=O)=O)CCN(C[C@@H](O)[C@H](Cc1ccccc1)NC(=O)O[C@H]1CO[C@H]3OCC[C@H]31)S2(=O)=O`, in assay [2], the Ki stood at 33.3 nM. That is a double-digit nanomolar value.

`COc1ccc(S(=O)(=O)N(CC(C)C)C[C@@H](O)[C@H](Cc2ccccc2)NC(=O)O[C@H]2CO[C@H]3OCC[C@H]32)cc1`: the affinity in assay [7] corresponds to a Ki of 0.014 nM. Moreover, the midpoint of inhibition in assay [3], the IC50, lay at 1.2 nM.

With `COc1ccc2c(c1)OCC/C=C\CN1C(=O)CC[C@@H]1CN(C[C@@H](O)[C@H](Cc1ccccc1)NC(=O)O[C@H]1CO[C@H]3OCC[C@H]31)S2(=O)=O`, the IC50 in assay [1] amounted to 22 nM. In assay [2], the Ki is 13.2 nM.

With `COc1ccc2c(c1)COC/C=C\CCCCN(C[C@@H](O)[C@H](Cc1ccccc1)NC(=O)O[C@H]1CO[C@H]3OCC[C@H]31)S2(=O)=O`, the IC50 in assay [1] came to 54 nM. Besides, the Ki in assay [2] was determined as 0.029 nM.

In the case of `COc1ccc2c(c1)COCCCCCCCN(C[C@@H](O)[C@H](Cc1ccccc1)NC(=O)O[C@H]1CO[C@H]3OCC[C@H]31)S2(=O)=O`, the IC50 in assay [4] came out at 240 nM; in assay [5], 3.6 nM; in assay [1], 5.3 nM. In assay [6], the “Ratio IC50” value is on record as 67. The same molecule registered a Ki in assay [2] of 0.062 nM.
